TRPC4 inh: inhibitors of mouse TRPC4 channel. HEK293 TRPC4beta/mu-opioid, DAMGO-evoked Fluo4 calcium flux; hits give low values. AID 2247. B-score at 10 µM. 300,000 tested, 0.39% active;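 active = B-score over 3 SD under the library average, no early fluorescence shift, positive overall ratio signal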
Target sequence (Q9QUQ5 whole entry, looked up): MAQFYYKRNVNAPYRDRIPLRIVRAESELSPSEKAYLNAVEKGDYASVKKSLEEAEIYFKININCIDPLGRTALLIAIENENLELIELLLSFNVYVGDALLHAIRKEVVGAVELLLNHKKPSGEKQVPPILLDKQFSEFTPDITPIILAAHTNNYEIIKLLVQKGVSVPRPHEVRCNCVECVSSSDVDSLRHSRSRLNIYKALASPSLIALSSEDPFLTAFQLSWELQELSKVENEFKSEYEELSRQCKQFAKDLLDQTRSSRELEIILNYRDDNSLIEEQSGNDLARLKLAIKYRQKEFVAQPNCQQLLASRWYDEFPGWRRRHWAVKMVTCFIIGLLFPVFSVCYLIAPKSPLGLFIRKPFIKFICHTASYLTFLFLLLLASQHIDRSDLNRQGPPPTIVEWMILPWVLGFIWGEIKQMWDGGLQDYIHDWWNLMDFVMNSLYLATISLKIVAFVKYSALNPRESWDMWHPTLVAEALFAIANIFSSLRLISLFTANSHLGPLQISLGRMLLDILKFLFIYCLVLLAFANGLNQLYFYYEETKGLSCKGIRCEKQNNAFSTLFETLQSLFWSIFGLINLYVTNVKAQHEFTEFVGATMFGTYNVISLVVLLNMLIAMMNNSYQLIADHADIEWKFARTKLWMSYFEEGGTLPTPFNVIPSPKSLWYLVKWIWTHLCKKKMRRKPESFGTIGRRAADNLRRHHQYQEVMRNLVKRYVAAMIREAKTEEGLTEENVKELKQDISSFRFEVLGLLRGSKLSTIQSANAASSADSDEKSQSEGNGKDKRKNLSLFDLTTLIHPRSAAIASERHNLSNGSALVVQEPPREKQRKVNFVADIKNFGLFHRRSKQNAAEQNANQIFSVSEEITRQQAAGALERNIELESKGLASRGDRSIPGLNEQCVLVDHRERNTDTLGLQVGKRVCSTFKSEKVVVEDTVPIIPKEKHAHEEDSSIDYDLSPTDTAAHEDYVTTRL
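Test system – stable TRPC4beta/mu-opioid receptor HEK293 cells · Probe or stimulus – DAMGO, a submaximal dose followed by a maximal one · Dosing – one concentration per compound · Signal – Fluo4 calcium fluorescence by kinetic imaging, 5 s 1 Hz baseline · Evaluation – per-well B score of integrated baseline-normalized Fluo4 ratio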
TRPC6 act: mouse TRPC6 channel activation; HEK293-TRPC6 membrane potential dye fluorescence; hits give high values; Q61143; 310,000 tested, 0.13% active; B-score at 10 µM;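 active = B-score of the integrated fluorescence ratio above library mean plus 3 SD, and starting fluorescence ratio within library mean plus 5 SD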;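 note: higher score means more depolarization so channel activation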
TRPC6 inhibitor: blocks the mouse TRPC6 cation channel. Q61143. HEK293-TRPC6, membrane potential dye, ACh-evoked depolarization; hits give low values. B-score at 10 µM. 310,000 tested, 1.1% active. AID 2553;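 active = B-score under library mean minus 3 SD, initial fluorescence not abnormally high, positive integrated signal ratio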;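 note: B-score derived from integrated fluorescence ratio over the kinetic read; more negative B-score means stronger inhibition of depolarization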
TRPC4 agonist: activators of mouse TRPC4 channel; HEK293 TRPC4beta/mu-opioid, Fluo4 calcium fluorescence; hits give high values; B-score at 10 µM; 310,000 tested, 0.49% active;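 active = B-score above 5 SD of library B-scores, and initial fluorescence ratio not above library mean plus 5 SD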;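 note: positive B-score marks a calcium rise read as TRPC4 activation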
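Technique: kinetic Fluo4 calcium fluorescence; Test system: TRPC4beta and mu-opioid receptor HEK293 stable cells; Measure: B-scored integrated calcium fluorescence ratio; Benchmarks: low control buffer alone, high control maximal DAMGO; Schedule: 45 min room-temperature Fluo4 loading, 110 s read.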
TRPC4 PAM: allosteric potentiators of mouse TRPC4 channel | B-score at 10 µM | 310,000 tested, 0.42% active | HEK293 TRPC4beta/mu-opioid, DAMGO EC20, Fluo-4 Ca2+ flux; hits give high values | Q9QUQ5;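 active = B-score of calcium response area above 5 SD of library B-scores, with initial fluorescence ratio within 5 SD of library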;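 note: B-score of integrated fluorescence ratio over time as area under calcium response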
TRPC4 sel inh 2: second selectivity test of TRPC6 inhibitors: effect on mouse TRPC4; shares compounds with TRPC6 inhibitor; HEK293 TRPC4/MOR, membrane potential dye fluorescence; channel activated by saturating DAMGO dose; inhibition, % at 10 µM; 920 tested, 42% active; AID 2776;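 active = compounds whose fluorescence signal differed from control wells by over 3 SD, either direction, in both duplicate plates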
TRPC4 spec: mouse TRPC4 off-target activity of TRPC6 inhibitors; shares compounds with TRPC6 inhibitor; HEK293 TRPC4/mu-opioid, membrane potential fluorescence; activity change, negative = inhibition, % at 10 µM; 920 tested, 61% active; AID 2777;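 active = rise or fall in signal beyond 3 SD of buffer-only wells in both replicate plates, either sign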;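 note: integrated kinetic ratio of fluorescence range over baseline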
HEK293 MPD ctr 2-1: second check of TRPC6 inhibitor effects in parental HEK293 cells; 920 tested, 31% active; parental HEK293 membrane potential dye fluorescence; maximal acetylcholine challenge after compound addition; shares compounds with TRPC6 inhibitor; signal change vs control, % at 10 µM;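 active = membrane potential signal moving either way by over 3 SD of the maximum-effect control, in both duplicate plates, meaning non-specific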
HEK293 MPD ctr-1: counter-screen for TRPC6 inhibitors: effect in parental HEK293 cells; shares compounds with TRPC6 inhibitor; parental HEK293 membrane potential dye fluorescence; membrane potential signal change, % at 10 µM; 920 tested, 60% active;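 active = membrane potential signal shifting up or down by more than 3 SD of buffer-only wells, on both duplicate plates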
HEK293 MPD ctr-2: parental HEK293 nonspecific activity of TRPC6 modulators; shares compounds with TRPC6 inhibitor; membrane potential dye fluorescence; membrane potential signal change, % at 10 µM; 2,400 tested, 51% active; AID 488924;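 active = membrane potential signal moves up or down beyond 5 SD from buffer-only wells, on both duplicate plates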
HEK293 MPD ctr 2-2: second counter-screen for TRPC6 modulators: effect in parental HEK293 cells. shares compounds with TRPC6 inhibitor. membrane potential dye fluorescence; after compound, maximal acetylcholine stimulation. inhibition, % at 10 µM. 2,400 tested, 14% active. AID 488926;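 active = membrane potential signal drops by more than 5 SD from the mean control signal, in both duplicate plates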;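 note: plate controls were acetylcholine ECmax control wells for no effect and buffer only wells for full effect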
TRPC4 ctr mod: tests whether TRPC6 modulators also affect mouse TRPC4; shares compounds with TRPC6 inhibitor; HEK293 TRPC4/mu-opioid, membrane potential fluorescence; percent change from control (negative = decrease, positive = increase), % at 10 µM; 2,400 tested, 69% active;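 active = membrane potential signal moved up or down beyond 5 SD of buffer control wells, in both duplicate plates, actives on both sides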;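 note: plate controls were assay buffer wells for no effect and DAMGO maximal-effect wells for full effect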
TRPC4 ctr inh 2: mouse TRPC4 off-target activity of TRPC6 modulators, second screen; shares compounds with TRPC6 inhibitor; 2,400 tested, 55% active; AID 488928; HEK293 TRPC4/mu-opioid, membrane potential dye fluorescence; stimulated with maximal-effect DAMGO; inhibition, % at 10 µM;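 active = drop in membrane potential signal beyond 5 SD of the control wells in both duplicate plates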;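 note: TRPC4 counter screen for TRPC6 hits run under conditions tuned for TRPC6 not TRPC4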
TRPC6 inh conf: mouse TRPC6 inhibitor confirmation | HEK293-TRPC6, membrane potential dye, ACh-evoked depolarization | shares compounds with TRPC6 inhibitor | AID 488960 | 3,300 tested, 43% active | inhibition, % at 10 µM;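 active = fluorescence ratio falls more than 5 SD below the full-stimulation control mean, in both duplicate runs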;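 note: integrated fluorescence ratio of peak minus minimum over baseline after agonist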
TRPC6 act confirm: confirmation of mouse TRPC6 activators; shares compounds with TRPC6 inhibitor; activation, % at 10 µM; 2,800 tested, 11% active; HEK293-TRPC6 membrane potential dye fluorescence, FDSS;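 active = ratio signal rise beyond 5 SD above unstimulated control wells' mean, seen in both duplicate runs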;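 note: plate controls were buffer EC0 wells for no effect and acetylcholine ECmax response for full effect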
Starred values were filed as active, the others as inactive; i = inactive; x = not tested or not shown; + = active, no number. Hits are enriched below; roughly 2.3% of the tested compounds scored in any of these assays.

SMILES	TRPC4 inh	TRPC6 act	TRPC6 inhibitor	TRPC4 agonist	TRPC4 PAM	HEK293 MPD ctr-2	HEK293 MPD ctr 2-2	TRPC4 ctr mod	TRPC4 ctr inh 2	TRPC6 inh conf	TRPC6 act confirm	others
Cc1cc2nc3s/c(=C/c4ccc(-c5ccccc5C(=O)O)o4)c(=O)n3c2cc1C	i	56*	i	143*	12*	+	i	395%*	i	i	720%*
CCCCN(C)CCNC(=O)c1nn(-c2ccc(OC)cc2)c(=O)c2c1c1ccccc1n2C	i	i	-5.7*	i	i	i	i	-16%*	68%*	i	i
Cc1nc2ccc(NC(=O)c3ccc(Cl)c(S(=O)(=O)N(C)c4ccccc4)c3)cc2s1	i	i	-5.1*	i	i	i	i	-26%*	i	i	i
COc1cc(C)ccc1NC(=O)c1ccc(S(=O)(=O)N2CCOCC2)cc1	i	i	-6.1*	i	i	i	i	i	i	i	i
CC1CCN(c2nc3c(c(=O)[nH]c(=O)n3C)n2CC(C)CSc2nnnn2-c2ccccc2)CC1 (stereo not given)	i	i	i	i	i	x	x	x	x	x	x
Cc1ccc(N(C(=O)c2snc(C(N)=O)c2N)C(C(=O)NCC2CCCO2)c2ccc3ncccc3c2)cc1 (stereo not given)	i	i	i	i	i	x	x	x	x	x	x
CC(C)[C@H](NC(=O)[C@H](Cc1ccccc1)n1c(=O)[nH]c2ccccc2c1=O)C(=O)N1CCC[C@@H]1C(=O)O	i	i	i	i	i	x	x	x	x	x	x
CN(C)CCCN(C(=O)c1ccc(S(=O)(=O)N2CCCCCC2)cc1)c1nc2c(F)cc(F)cc2s1	i	i	-5.2*	157*	i	i	i	20%*	103%*	i	i
Fc1ccc(CN2CCCCCCC2)cc1	i	i	i	i	i	x	x	x	x	x	x
CSc1ccc(C(=O)C2CCCN(C(=O)Cn3cnnn3)C2)cc1 (stereo not given)	i	i	i	i	i	x	x	x	x	x	x
O=C(NCc1ccc(F)cc1)c1c2c(nc3ccccc13)CCN(Cc1ccccc1)C2	i	i	i	i	i	x	x	x	x	x	x
O=c1[nH]cccc1-c1nc2ccccc2n1Cc1cccc(F)c1	i	i	i	i	i	x	x	x	x	x	x
N=c1sccn1CC(=O)Nc1ccccc1Oc1ccccc1	-6*	i	-5.1*	i	i	i	i	i	76%*	i	i
CCOC(=O)N1CCc2c(sc(NC(=O)CN3CCN(C)CC3)c2C(=O)Nc2ccccc2)C1	i	i	-5.3*	i	i	-83%*	i	-24%*	46%*	i	i
CCOC(=O)c1c(CSCc2ccccc2)oc2ccc(O)c(CN(C)C)c12	i	i	i	i	i	x	x	x	x	x	x
CCC(C)(C)NC(=O)C1CCN(c2nc(OC)nc(OC)n2)CC1	i	i	i	i	i	x	x	x	x	x	x
COc1cccc(C(=O)C2CCCN(C(=O)CCC3=NNC(=O)CC3)C2)c1 (stereo not given)	i	i	i	i	i	x	x	x	x	x	x
S=C1N(c2ccccc2)C(c2ccc(Cl)cc2)N2CCCN12 (stereo not given)	i	i	-8.7*	i	i	x	x	x	x	68%*	i	TRPC4 sel inh 2=i;TRPC4 spec=i;HEK293 MPD ctr 2-1=30%*;HEK293 MPD ctr-1=i
Cc1ccc(NC(=S)Nc2ccc(Cl)c(Cl)c2)c(OC(F)F)c1	i	i	i	i	i	x	x	x	x	x	x
O=C(Nc1cccc(S(=O)(=O)N2CCCCCC2)c1)C1CC(=O)N(c2ccc3c(c2)OCCO3)C1 (stereo not given)	i	i	i	i	i	x	x	x	x	x	x
CC(C(=O)Nc1ccc([N+](=O)[O-])cc1)N1CCN(C/C=C/c2ccccc2)CC1 (stereo not given)	i	i	-6*	i	i	i	i	i	54%*	i	i
Cc1ccc2nc(SCC3CCCCO3)[nH]c2c1 (stereo not given)	i	i	i	i	i	x	x	x	x	x	x
CCN(CC)CCN(C(=O)C1=COCCO1)c1nc2c(OC)ccc(OC)c2s1	i	i	-5.4*	i	i	-104%*	i	-26%*	69%*	i	i
CN(C)c1ccc2nc3ccc(=[N+](C)C)cc-3sc2c1	i	i	-14*	i	i	-224%*	132%*	-36%*	66%*	80%*	i
COc1ccc(C2C(C(N)=O)=C(C)Nc3nc(CCCO)nn32)cc1OC (stereo not given)	i	i	-5.9*	i	i	i	i	i	i	i	i
CCOC(=O)c1c(C)n(C)c2ccc(O)c(CN3CCC(C)CC3)c12	i	i	-9.4*	i	i	-140%*	i	-18%*	73%*	64%*	i
COc1ccc(-c2cc(C(=O)N3CCCC(C(F)(F)F)C3)c3ccccc3n2)cc1OC (stereo not given)	i	i	i	i	i	x	x	x	x	x	x
